NPY-Y2 antag: antagonists of human neuropeptide Y receptor Y2; inhibition, % at 2.7 µM; NPY-Y2 expressing cells, antagonist mode; P49146; 140,000 compounds, 0.99% hits; AID 793; in the data active = inhibition above about 17%;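 note: 0% = vehicle with agonist challenge and 100% = reference antagonist with challenge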
EP2 mod: modulates human prostaglandin E2 receptor EP2 signaling | P43116 | EP2-expressing cells, cAMP HTRF FRET, PGE2 co-stimulation | induction, % at 25 µM | 260,000 compounds, 0.83% hits | AID 940;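 active = compounds whose cAMP rise, as percent of the full-agonist control response, exceeds 60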;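 note: rat C6 glioma line stably carrying human EP2 under a CMV promoter; the protocol text gives 20 µM as final concentration; 100% = response of wells given 1 µM PGE2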
Target sequence (P43116 whole entry, looked up): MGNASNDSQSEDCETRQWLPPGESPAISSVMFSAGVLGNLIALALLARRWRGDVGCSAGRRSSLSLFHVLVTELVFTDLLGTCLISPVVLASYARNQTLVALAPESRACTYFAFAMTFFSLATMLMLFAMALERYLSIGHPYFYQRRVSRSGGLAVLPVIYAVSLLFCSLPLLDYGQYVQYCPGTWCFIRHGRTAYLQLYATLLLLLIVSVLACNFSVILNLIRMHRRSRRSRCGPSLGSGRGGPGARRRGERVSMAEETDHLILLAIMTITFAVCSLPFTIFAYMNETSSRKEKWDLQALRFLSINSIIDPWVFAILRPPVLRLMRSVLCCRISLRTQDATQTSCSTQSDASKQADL
NPY2 pot ag: potentiates or activates human NPY-Y2 receptor | P49146 | cells expressing NPY-Y2, potentiator/agonist read-out | activation, % at 3.6 µM | 220,000 compounds, 0.45% hits | AID 1359; in the data active = activation above about 27%;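 note: cells stimulated with NPY near EC25 plus isoproterenol at EC100; 0% = vehicle plus submaximal agonist and 100% = vehicle plus saturating agonist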
NPY Y1 blocker: NPY-Y1 (human) receptor antagonism | inhibition, % at 3.6 µM | AID 1040 | P25929 | HEK293-CNG Y1 cells, membrane potential fluorescence; NPY at EC95, then isoproterenol | 200,000 compounds, 1% hits;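 active = inhibition above the campaign mean inhibition of all tested compounds plus 3 SD, cut at about 20% in these data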;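 note: 0% = DMSO wells given NPY plus isoproterenol and 100% = isoproterenol alone without NPY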
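Test system – HEK293 Y1/CNG channel cell line · Also added – NPY agonist 25 nM, then isoproterenol 1 µM plus Ro 20-1724 25 µM · Compound dosing – one concentration, 3.6 µM, in 0.4% DMSO · Schedule – compound incubation 1 h at room temperature, readout 45 min post-stimulation · Technique – fluorescence, membrane potential probe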
EP2 antag: inhibitors of human EP2 prostaglandin E2 receptor; AID 1422; 260,000 compounds, 0.52% hits; inhibition, % at 25 µM; C6 glioma cells expressing human EP2, cAMP TR-FRET; cells stimulated with saturating PGE2;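 active = percent inhibition above 40 after rounding to a whole number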;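 note: rat C6 glioma host cells with rolipram phosphodiesterase inhibitor present; the protocol text gives 20 µM as final concentration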
NPY-Y1 PAM-ag: potentiates or activates human NPY-Y1 receptor | NPY-Y1 expressing cells, potentiator/agonist activation | activation, % at 3.6 µM | 220,000 compounds, 0.37% hits | P25929; in the data active = activation above about 33%, passing the limit was not always enough;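 note: cells stimulated with NPY at EC10 then isoproterenol at EC100; 0% = low agonist plus stimulus and 100% = saturating agonist plus stimulus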
Active calls of the source: *; / = no result given; ! = not confirmed by another sample. The list is not random: actives were taken first. Their share in the collection is about 2.8%.

SMILES	NPY-Y2 antag	EP2 mod	NPY2 pot ag	NPY Y1 blocker	EP2 antag	NPY-Y1 PAM-ag
CCOC(=O)c1cc2sccc2n1Cc1ccccc1	11.0	62.5*	5.7	2.5	6.3	2.4
CN(C)CCOc1ccc(C(C)(C)c2ccccc2)cc1	/	5.7	-1.8	0.9	5.0	9.4
CCN1CCOC(CC(=O)Nc2cccc(C)c2)C1=O (centres undefined)	/	69.2*	/	/	4.9	/
CN1CCN(CCCN2c3ccccc3Sc3ccc(C(F)(F)F)cc32)CC1	-0.4	-21.4	17.2	1.0	40.7*!	0.4
CCn1ncc(Br)c1C(=O)Nc1sc2c(c1C(=O)OC)CCC2	4.7	/	14.0	9.6	39.1	-17.7
CC1CCCN(CCCOc2ccc(Br)cc2Cl)C1 (centres undefined)	/	-25.9	-30.7	21.1*	2.1	-6.6
COc1ccc(N2C(=O)c3ccccc3S2(=O)=O)cc1	/	-10.7	7.5	/	8.8	10.4
COC(=O)c1cccc(NC(=O)CSc2nnc3cc(C)c4cc(C)cc(C)c4n23)c1	/	9.4	/	/	12.0	/
CC(C)(C)NCC(O)COc1ccccc1C(C)(C)C (centres undefined)	4.4	35.1	99.2*	-12.2	4.9	107.6*
COc1cc(/C=C/C(=O)OCc2c(C)noc2C)ccc1OC(F)F	/	-4.4	-25.2	7.1	83.1*	-35.7
COc1cccc(/C(O)=C2/C(=O)C(=O)N(c3nccs3)C2c2ccncc2)c1 (centres undefined)	/	8.7	/	/	15.1	/
Cc1oc(C(=O)N2CCCC2c2nc3ccccc3[nH]2)cc1CN1CCOCC1 (centres undefined)	/	-3.5	/	/	7.1	/
CCOC(=O)N(NC(=O)C(O)(c1ccccc1)c1ccccc1)c1ccccc1	20.1*	31.2	0.9	46.2*	8.8	-28.3
CC(C)OC(=O)CSc1nc(-c2ccc(F)cc2)cc(C(F)(F)F)n1	24.8*	-20.5	-0.6	28.2*	19.6	-39.0
CCCCOC(=O)c1ccc(NC(=S)NC(=O)c2c(Cl)cnn2CC)cc1	4.5	19.3	-5.8	2.1	16.1	-32.1
CC(C)(C)C(=O)[C@H]([C@@H](c1ccccc1)N1CCOCC1)N1CCOCC1	/	29.8	/	/	49.3*	/
COc1ccc2c(c1)CCc1c-2n[nH]c1C(=O)O	-3.0	17.8	39.8*	-4.7	16.4	32.2
CSc1nc(Oc2ccc(Cl)cc2)c2sccc2n1	1.1	63.6*	0.5	0.6	11.3	15.2
Cc1ccc(C)n1-c1ccc(-c2nnc3n2CCCCC3)s1	2.1	27.7	11.1	-0.6	58.6*	-17.1
CCn1c(CNc2ccc(C)cc2)nnc1SCC(=O)Nc1cc(Cl)ccc1OC	/	3.2	/	/	6.5	/
CCn1c2cc(C)sc2c2cnn(Cc3cccnc3)c(=O)c21	/	1.4	/	/	/	/
CC(=O)CSc1nc(N)c(C#N)c(-c2cccs2)c1C#N	3.6	-2.8	0.4	-3.0	16.3	1.6
C=CCc1ccccc1OCC(O)CNC (centres undefined)	0.0	-7.0	101.3*	-21.0	17.6	109.7*
O=C(c1ccc(OC2CSC2)cc1)N1CCC(O)(c2ccccn2)CC1	/	-23.2	/	/	4.6	/
O=C(CSc1ccc(-c2ccc(Cl)cc2)nn1)Nc1ccc(N2CCCC2)cc1	/	-3.6	/	/	12.8	/
SMILES	NPY-Y2 antag	EP2 mod	NPY2 pot ag	NPY Y1 blocker	EP2 antag	NPY-Y1 PAM-ag
CC1CC(C)CN(CCOc2ccccc2-c2ccccc2)C1 (centres undefined)	30.4*	22.1	-8.6	33.7*	8.4	-23.2
O=C1C2[C@@H](c3ccccc3)N[C@@H](c3ccccc3)C1[C@@H](c1ccccc1)N[C@H]2c1ccccc1	/	-9.1	/	/	47.4*	/
COc1ccc(N(CC(=O)NCc2ccccc2)C(=O)CCC(=O)Nc2ccccn2)cc1	/	-42.9	/	/	6.8	/
CC(=O)c1ccc(N(C(=O)Cc2cccs2)C(C(=O)NC2CCCCC2)c2cccs2)cc1 (centres undefined)	/	46.5	/	/	66.7*	/
O=C(c1ccc(CSc2nc3ccncc3[nH]2)cc1)N1CCN(c2cccc(Cl)c2)CC1	-1.1	-58.3	36.1*	1.5	15.2	50.0*
CCCn1ncc(C(=O)N[C@H](C)Cn2nnc3ccccc32)c1C	/	-20.3	/	/	/	/
CC(C)CCN1CCN(Cc2cc(F)ccc2-n2cccn2)CC1CCO (centres undefined)	/	-5.1	-1.6	9.6	6.1	-4.8
C=CCn1c(SCC(=O)Nc2cc(C)on2)nc2sc(C)c(C)c2c1=O	0.5	10.4	4.0	-0.6	/	-3.0
CCc1cccc(C)c1NC(=O)C1CCN(S(=O)(=O)c2ccc(OC)cc2)CC1	/	-45.3	/	/	10.5	/
Cc1cc(NC(=O)CSc2nc3c(c(-c4cccnc4)c2C#N)CCC3)no1	3.4	30.8	-13.6	0.2	49.2*	-18.0
NCCC1([N+](=O)[O-])CCNCC1	/	8.4	/	/	50.2*	/
Cc1ccn2c(NC(=O)c3ccco3)c(-c3ccccc3)nc2c1	0.5	8.9	-15.5	-0.3	7.0	-12.6
CN(C)c1ncnc2c1ncn2C1OC(CO)C(O)C1O (centres undefined)	1.6	-0.7	-1.6	-2.3	15.3	8.7
CN(C)C=Nc1ncc2c3ccccc3n(Cc3ccccc3)c2c1C#N	4.4	42.9	0.3	1.5	5.7	-22.7
CCc1cccc2[nH]c3cc([N+](=O)[O-])ccc3c12	/	65.2*	-21.4	/	7.5	-1.3
COc1ccc(-c2ccc(CCC(=O)O)n2-c2ccccc2O)cc1	/	16.6	-9.3	/	7.4	-3.5
CCn1c(=O)c(C(=O)NCc2ccc(OC)cc2)c(O)c2ccccc21	3.8	61.7*	-0.5	-1.6	-1.1	1.8
Cc1onc(-c2c(F)cccc2Cl)c1C(=O)N[C@@H]1C(=O)N2[C@H]1SC(C)(C)[C@H]2C(=O)O	/	20.3	/	/	54.8*	/
CCN(CC)CCN(Cc1cc2cc3c(cc2[nH]c1=O)OCO3)C(=O)Nc1ccccc1	/	-36.5	/	/	3.9	/
N=c1c2c(-c3ccccc3)c(-c3ccccc3)n(Cc3ccco3)c2ncn1CCCn1ccnc1	41.4*	-35.7	-20.4	57.2*	12.1	-149.5
CCOC(=O)c1nn(-c2ccc(OC)cc2)c(=O)c(C#N)c1C	/	-33.0	/	/	73.6*	/
OCCSc1ncnc2c1oc1ccccc12	-1.3	6.0	13.8	0.8	7.2	1.9
COc1ccc(C(C)=O)cc1CSc1nc2cc(C(=O)O)ccc2c(=O)n1Cc1ccccc1	1.8	63.7*	8.3	6.6	11.9	16.8

Screening data (PubChem BioAssay)
